ChEMBL document CHEMBL3414496, “Synthesis and biological evaluation of novel 2-heteroarylimino-1,3-thiazolidin-4-ones as potential anti-tumor agents” (Eur J Med Chem, 2015)
Calls of active or inactive are those of the source. The rule behind the calls is not given here.

How the values were obtained:
HT-29 [1] = assay: Induction of HO1 expression in human HT-29 cells at 3.8 uM after 24 hrs by Western blotting method; assay type: functional
Method in brief: (§1)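 HT29 whole-cell lysates in Hepes/KOH pH 7.5 with EDTA, KCl, NP40, DTT, protease inhibitors; 50 µg protein on 10–15% SDS-PAGE, nitrocellulose, overnight 4°C primary antibody (GCL 1:500, HO-1 1:1000), HRP secondary, chemiluminescence. Bands normalized to GAPDH (1:10 000), DMSO ratio set at 1.00; representative of three independent experiments.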

HT-29 [2] = assay: Induction of HO1 expression in human HT-29 cells at 3.8 uM after 2 hrs by Western blotting method; assay type: functional; method in brief: as §1
HT-29 [3] = assay: Induction of GCL expression in human HT-29 cells at 3.8 uM after 2 hrs by Western blotting method; assay type: functional; method in brief: as §1
HT-29 [4] = assay: Induction of HO1 expression in human HT-29 cells at 3.8 uM after 6 hrs by Western blotting method; assay type: functional; method in brief: as §1
HT-29 [5] = assay: Induction of NQO1 expression in human HT-29 cells at 3.8 uM after 24 hrs by Western blotting method; assay type: functional
Method in brief: (§2)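 Whole-cell lysates from treated HT29 cells in pH 7.5 Hepes/KOH buffer with EDTA, KCl, Igepal, DTT and protease inhibitors. 50 µg protein run on 10-15% SDS-PAGE and transferred to nitrocellulose. Probed overnight at 4°C with anti-HO-1 (1:1 000), anti-NQO1 (1:1 000) or anti-GCL (1:500), then HRP secondary for 45 min and chemiluminescence. Bands normalized to GAPDH (1:10 000), with the DMSO ratio set to 1.00. Representative of three experiments.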

HT-29 [6] = assay: Induction of HO1 expression in human HT-29 cells at 3.8 uM after 4 hrs by Western blotting method; assay type: functional; method in brief: as §1
HT-29 [7] = assay: Induction of NQO1 expression in human HT-29 cells at 3.8 uM after 6 hrs by Western blotting method; assay type: functional; method in brief: as §2
HT-29 [8] = assay: Induction of NQO1 expression in human HT-29 cells at 3.8 uM after 2 hrs by Western blotting method; assay type: functional; method in brief: as §2
HT-29 [9] = assay: Induction of ROS generation in human HT-29 cells at 2.5 uM after 2 to 6 hrs by DCF-DA staining based fluorescence assay; assay type: functional, cell-based
Method in brief: (§3)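 HT29 cells treated two days after seeding, then loaded with 50 µM DCF-DA for 15 min at 37°C. Cells trypsinized, washed and resuspended in PBS, and 30 000 cells/sample read by flow cytometry (FL-1). Expressed as % of DMSO-treated cells; […] for 1 h served as positive control. Triplicates from three independent experiments.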

HT-29 [10] = assay: Induction of redox status changes in human HT-29 cells assessed as ROS content in presence of 1 mM ascorbic acid by DCF-DA staining based fluorescence assay (reference value: 64.7 +/- 2.6%)
HT-29 [11] = assay: Induction of ROS generation in human HT-29 cells at 2.5 uM after 3 hrs by DCF-DA staining based fluorescence assay; assay type: functional, cell-based; method in brief: as §3
HT-29 [12] = assay: Inhibition of cell growth in human HT-29 cells assessed as mitotic index ratio in presence of 1 mM ascorbic acid (reference value: 1.08 +/- 0.04); assay type: functional
HT-29 [13] = assay: Induction of HO1 expression in human HT-29 cells at 1.5 uM after 6 hrs by Western blotting method; assay type: functional; method in brief: as §1
HT-29 [14] = assay: Induction of GCL expression in human HT-29 cells at 1.5 uM after 4 hrs by Western blotting method; assay type: functional; method in brief: as §1
HT-29 [15] = assay: Induction of GCL expression in human HT-29 cells at 1.5 uM after 6 hrs by Western blotting method; assay type: functional; method in brief: as §1
HT-29 [16] = assay: Induction of NQO1 expression in human HT-29 cells at 1.5 uM after 6 hrs by Western blotting method; assay type: functional; method in brief: as §2
HT-29 [17] = assay: Induction of HO1 expression in human HT-29 cells at 1.5 uM after 24 hrs by Western blotting method; assay type: functional; method in brief: as §1
HT-29 [18] = assay: Induction of HO1 expression in human HT-29 cells at 1.5 uM after 2 hrs by Western blotting method; assay type: functional; method in brief: as §1
HT-29 [19] = assay: Induction of NQO1 expression in human HT-29 cells at 1.5 uM after 24 hrs by Western blotting method; assay type: functional; method in brief: as §2
HT-29 [20] = assay: Induction of GCL expression in human HT-29 cells at 1.5 uM after 2 hrs by Western blotting method; assay type: functional; method in brief: as §1
HT-29 [21] = assay: Induction of NQO1 expression in human HT-29 cells at 6.4 uM after 24 hrs by Western blotting method; assay type: functional; method in brief: as §2
HT-29 [22] = assay: Induction of NQO1 expression in human HT-29 cells at 6.4 uM after 6 hrs by Western blotting method; assay type: functional; method in brief: as §2
HT-29 [23] = assay: Induction of GCL expression in human HT-29 cells at 6.4 uM after 2 hrs by Western blotting method; assay type: functional; method in brief: as §1
HT-29 [24] = assay: Induction of NQO1 expression in human HT-29 cells at 6.4 uM after 2 hrs by Western blotting method; assay type: functional; method in brief: as §2
HT-29 [25] = assay: Induction of HO1 expression in human HT-29 cells at 6.4 uM after 4 hrs by Western blotting method; assay type: functional; method in brief: as §1
HT-29 [26] = assay: Induction of NQO1 expression in human HT-29 cells at 6.4 uM after 4 hrs by Western blotting method; assay type: functional; method in brief: as §2
HT-29 [27] = assay: Induction of HO1 expression in human HT-29 cells at 6.4 uM after 24 hrs by Western blotting method; assay type: functional; method in brief: as §1
HT-29 [28] = assay: Induction of HO1 expression in human HT-29 cells at 6.4 uM after 2 hrs by Western blotting method; assay type: functional; method in brief: as §1
HT-29 [29] = assay: Induction of HO1 expression in human HT-29 cells at 6.4 uM after 6 hrs by Western blotting method; assay type: functional; method in brief: as §1
HT-29 [30] = assay: Induction of GCL expression in human HT-29 cells at 6.4 uM after 24 hrs by Western blotting method; assay type: functional; method in brief: as §1
HT-29 [31] = assay: Induction of GCL expression in human HT-29 cells at 6.4 uM after 6 hrs by Western blotting method; assay type: functional; method in brief: as §1
HT-29 [32] = assay: Induction of NQO1 expression in human HT-29 cells at 10 uM after 4 hrs by Western blotting method; assay type: functional; method in brief: as §2
HT-29 [33] = assay: Induction of GCL expression in human HT-29 cells at 10 uM after 2 hrs by Western blotting method; assay type: functional; method in brief: as §1
HT-29 [34] = assay: Induction of NQO1 expression in human HT-29 cells at 10 uM after 6 hrs by Western blotting method; assay type: functional; method in brief: as §2
HT-29 [35] = assay: Induction of HO1 expression in human HT-29 cells at 10 uM after 6 hrs by Western blotting method; assay type: functional; method in brief: as §1
HT-29 [36] = assay: Induction of NQO1 expression in human HT-29 cells at 10 uM after 24 hrs by Western blotting method; assay type: functional; method in brief: as §2
HT-29 [37] = assay: Induction of ROS generation in human HT-29 cells at cytotoxic IC50 level after 30 mins by DCF-DA staining based fluorescence assay; assay type: functional, cell-based; method in brief: as §3
HT-29 [38] = assay: Induction of GCL expression in human HT-29 cells at 10 uM after 24 hrs by Western blotting method; assay type: functional; method in brief: as §1
HT-29 [39] = assay: Induction of HO1 expression in human HT-29 cells at 10 uM after 24 hrs by Western blotting method; assay type: functional; method in brief: as §1
HT-29 [40] = assay: Induction of NQO1 expression in human HT-29 cells at 10 uM after 2 hrs by Western blotting method; assay type: functional; method in brief: as §2

COc1ccc(/C=C2\S/C(=N\c3csc(-c4ccc(Cl)cc4)c3)NC2=O)cc1
fold change (FC) (HT-29 [1]): 1 | fold change (FC) (HT-29 [2]): 1 | fold change (FC) (HT-29 [3]): 1.22 | fold change (FC) (HT-29 [4]): 1 | fold change (FC) (HT-29 [5]): 0.88 | fold change (FC) (HT-29 [6]): 1 | fold change (FC) (HT-29 [7]): 0.9 | fold change (FC) (HT-29 [8]): 1.16

COc1ccc(/C=C2\S/C(=N\c3nc(-c4ccc(Cl)cc4)cs3)NC2=O)cc1
Activity (HT-29 [9]): inactive

CN(C)c1ccc(/C=C2\S/C(=N\c3nc(-c4ccc(Cl)cc4)cs3)NC2=O)cc1
Activity (HT-29 [10]): 158.8% | Activity (HT-29 [11]): Active | Ratio (HT-29 [12]): 0.09

CN(C)c1ccc(/C=C2\S/C(=N\c3csc(-c4ccc(Cl)cc4)c3)NC2=O)cc1
fold change (FC) (HT-29 [13]): 1 | fold change (FC) (HT-29 [14]): 0.96 | fold change (FC) (HT-29 [15]): 0.99 | fold change (FC) (HT-29 [16]): 1.26 | fold change (FC) (HT-29 [17]): 1 | fold change (FC) (HT-29 [18]): 1 | fold change (FC) (HT-29 [19]): 1.07 | fold change (FC) (HT-29 [20]): 0.9

Cc1ccc(/C=C2\S/C(=N\c3csc(-c4ccc(Cl)cc4)c3)NC2=O)cc1
fold change (FC) (HT-29 [21]): 1.6 | fold change (FC) (HT-29 [22]): 1.86 | fold change (FC) (HT-29 [23]): 1.93 | fold change (FC) (HT-29 [24]): 2.23 | fold change (FC) (HT-29 [25]): 1 | fold change (FC) (HT-29 [26]): 2.59 | fold change (FC) (HT-29 [27]): 1 | fold change (FC) (HT-29 [28]): 1 | fold change (FC) (HT-29 [29]): 1 | fold change (FC) (HT-29 [30]): 0.97 | fold change (FC) (HT-29 [31]): 2.25

COc1ccc(/C=C2\S/C(=N\c3csc(-c4ccc(Cl)cc4)c3)NC2=O)cc1OC
fold change (FC) (HT-29 [32]): 1.26 | fold change (FC) (HT-29 [33]): 0.96 | fold change (FC) (HT-29 [34]): 1.23 | fold change (FC) (HT-29 [35]): 1 | fold change (FC) (HT-29 [36]): 0.9 | Activity (HT-29 [37]): Active | fold change (FC) (HT-29 [38]): 1.11 | fold change (FC) (HT-29 [39]): 1 | fold change (FC) (HT-29 [40]): 1.04
